Active and inactive are the calls of the source. No cut-off for these calls is given here.
Tests used:
[1] = tested on: RAW264.7; test: Cytotoxicity against LPS-stimulated mouse RAW264.7 cells at 20 uM after 24 hrs by MTT assay; format: cell-based; conditions: raw264.7, 24 h
How it was run: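 RAW264.7 cells co-treated with test agent (20 μM) and LPS (1 μg/mL) for 24 h; survival read by MTT. Mean ± SD, n = 3; significance versus control group.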

[2] = tested on: RAW264.7; test: Antiinflammatory activity in mouse RAW264.7 cells assessed as inhibition of LPS-induced NO production at 20 uM after 24 hrs by Griess method; format: functional, cell-based
How it was run: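 RAW264.7 cells co-treated with test agent (20 μM) and LPS (1 μg/mL) for 24 h. NO released to medium measured by Griess assay. Hydrocortisone sodium succinate (20 μM) positive control. Mean ± SD, n = 3; significance versus control.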

[3] = tested on: RAW264.7; test: Antiinflammatory activity in mouse RAW264.7 cells assessed as reduction in LPS-stimulated TNF alpha secretion preincubated for 2 hrs followed by LPS addition and measured after 4 hrs by ELISA; format: functional, cell-based
How it was run: (§1)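 RAW264.7 cells pretreated 2 h with test agent (10, 20, 30 μM) or hydrocortisone sodium succinate (20 μM), then LPS (1 μg/mL) for 4 h. TNF-α and IL-6 production measured. Mean ± SD, n = 3; significance versus control group.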

[4] = tested on: RAW264.7; test: Antiinflammatory activity in mouse RAW264.7 cells assessed as reduction in LPS-induced IL-6 secretion preincubated for 2 hrs followed by LPS addition and measured after 4 hrs by ELISA; format: functional, cell-based; how it was run: as §1
[5] = tested on: RAW264.7; test: Antiinflammatory activity in mouse RAW264.7 cells assessed as reduction in LPS-induced iNOS expression after 24 hrs by Western blot analysis; format: functional, cell-based
How it was run: (§2)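 RAW264.7 cells co-treated 24 h with LPS (1 μg/mL) plus test agent (10, 20, 30 μM) or hydrocortisone sodium succinate (20 μM). COX-2 and iNOS protein levels determined. Mean ± SD of three independent experiments; significance versus LPS-stimulated group.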

[6] = tested on: RAW264.7; test: Antiinflammatory activity in mouse RAW264.7 cells assessed as reduction in LPS-induced COX2 protein expression after 24 hrs by Western blot analysis; format: functional, cell-based; how it was run: as §2
[7] = tested on: RAW264.7; test: Inhibition of LPS-stimulated NFkappaB activation in mouse RAW264.7 cells assessed as reduction in LPS-induced IkappaB degradation at 10 to 30 uM after 2 hrs by Western blot analysis; format: cell-based
How it was run: (§3)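 RAW264.7 cells co-treated 2 h with LPS (1 μg/mL) plus test agent (10, 20, 30 μM) or hydrocortisone sodium succinate (20 μM). IκB phosphorylation and degradation assessed as NF-κB pathway read-out. Mean ± SD, n = 3; significance versus LPS-stimulated group.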

[8] = tested on: RAW264.7; test: Inhibition of LPS-stimulated NFkappaB activation in mouse RAW264.7 cells assessed as reduction in LPS-induced IkappaB phosphorylation at 10 to 30 uM after 2 hrs by Western blot analysis; format: cell-based; how it was run: as §3
[9] = tested on: RAW264.7; test: Antiinflammatory activity in LPS-induced mouse RAW264.7 cells in presence of glucocorticoid receptor antagonist RU-486; format: functional, cell-based
[10] = tested on: RAW264.7; test: Inhibition of LPS-stimulated NFkappaB activation in mouse RAW264.7 cells assessed as reduction in LPS-induced IkappaB degradation at 20 uM after 2 hrs by Western blot analysis; format: cell-based; how it was run: as §3
[11] = tested on: RAW264.7; test: Inhibition of LPS-stimulated NFkappaB activation in mouse RAW264.7 cells assessed as reduction in LPS-induced IkappaB phosphorylation at 20 uM after 2 hrs by Western blot analysis; format: cell-based; how it was run: as §3
[12] = tested on: RAW264.7; test: Antiinflammatory activity in mouse RAW264.7 cells assessed as reduction in LPS-induced iNOS expression at 20 uM after 24 hrs by Western blot analysis; format: functional, cell-based; how it was run: as §2
[13] = tested on: RAW264.7; test: Antiinflammatory activity in mouse RAW264.7 cells assessed as reduction in LPS-induced COX2 protein expression at 20 uM after 24 hrs by Western blot analysis; format: functional, cell-based; how it was run: as §2

Structure (SMILES)	Activity [1]	inhibition [2]	also measured
CCCCCC(=O)O[C@H]1CC[C@]2(C)[C@H]3C[C@@H](O)[C@@H]4[C@@H]([C@]5(C)CC[C@H](C(C)(C)O)O5)CC[C@@]4(C)[C@]3(C)CC[C@H]2C1(C)C	Non-Toxic	Active	
CC(C)(O)[C@H]1CC[C@@](C)([C@H]2CC[C@]3(C)[C@@H]2[C@H](O)C[C@@H]2[C@@]4(C)CC/C(=N\O)C(C)(C)[C@@H]4CC[C@]23C)O1	Non-Toxic	Active	Activity [3]: Dose-dependent effect; Activity [4]: Dose-dependent effect; Activity [5]: Dose-dependent effect; Activity [6]: Dose-dependent effect; inhibition [7]: Active; inhibition [8]: Active; Activity [9]: Active
CC(C)(O)[C@@H]1CC[C@@](C)([C@H]2CC[C@]3(C)[C@@H]2[C@H](O)C[C@@H]2[C@@]4(C)CCC(=O)C(C)(C)[C@@H]4CC[C@]23C)O1	Non-Toxic	Active	
CC(C)(O)[C@H]1CC[C@@](C)([C@H]2CC[C@]3(C)[C@@H]2[C@@H](N)C[C@@H]2[C@@]4(C)CC[C@H](O)C(C)(C)[C@@H]4CC[C@]23C)O1	Toxic		
CC(C)(O)[C@H]1CC[C@@](C)([C@H]2CC[C@]3(C)[C@@H]2[C@H](O)C[C@@H]2[C@@]4(C)CCC(=O)C(C)(C)[C@@H]4CC[C@]23C)O1	Non-Toxic	Active	
CC(C)(O)[C@H]1CC[C@@](C)([C@H]2CC[C@]3(C)[C@@H]2[C@@H](O)C[C@@H]2[C@@]4(C)CC[C@H](O)C(C)(C)[C@@H]4CC[C@]23C)O1		inactive	
CC(C)(O)[C@@H]1CC[C@@](C)([C@H]2CC[C@]3(C)[C@@H]2[C@H](O)C[C@@H]2[C@@]4(C)CC[C@H](O)C(C)(C)[C@@H]4CC[C@]23C)O1	Non-Toxic	inactive	
CC(C)(O)[C@H]1CC[C@@](C)([C@H]2CC[C@]3(C)[C@@H]2C(=N)C[C@@H]2[C@@]4(C)CC[C@H](O)C(C)(C)[C@@H]4CC[C@]23C)O1	Non-Toxic	inactive	
CCCCCC(=O)O[C@H]1CC[C@]2(C)[C@H]3C[C@@H](O)[C@@H]4[C@@H]([C@]5(C)CC[C@@H](C(C)(C)O)O5)CC[C@@]4(C)[C@]3(C)CC[C@H]2C1(C)C	Non-Toxic	Active	
C[C@]12CCC(=O)C=C1CC[C@@H]1[C@@H]2[C@@H](O)C[C@@]2(C)[C@H]1CC[C@]2(O)C(=O)COC(=O)CCC(=O)O			inhibition [10]: Active; inhibition [11]: Active; Activity [12]: Active; Activity [13]: Active
CC(C)(O)[C@H]1CC[C@@](C)([C@H]2CC[C@]3(C)[C@@H]2[C@H](O)C[C@@H]2[C@@]4(C)CC[C@H](O)C(C)(C)[C@@H]4CC[C@]23C)O1	Non-Toxic	Active	
CC(C)(O)[C@H]1CC[C@@](C)([C@H]2CC[C@]3(C)[C@@H]2C(=O)C[C@@H]2[C@@]4(C)CC[C@H](O)C(C)(C)[C@@H]4CC[C@]23C)O1	Non-Toxic	Active	
CC(C)(O)[C@H]1CC[C@@](C)([C@H]2CC[C@]3(C)[C@@H]2[C@H](O)C[C@@H]2[C@@]4(C)CC[C@@H](N)C(C)(C)[C@@H]4CC[C@]23C)O1	Non-Toxic	Active	
CC(C)(O)[C@H]1CC[C@@](C)([C@H]2CC[C@]3(C)[C@@H]2C(=O)C[C@@H]2[C@@]4(C)CCC(=O)C(C)(C)[C@@H]4CC[C@]23C)O1	Non-Toxic		
CC(C)(O)[C@@H]1CC[C@@](C)([C@H]2CC[C@]3(C)[C@@H]2[C@H](O)C[C@@H]2[C@@]4(C)CC/C(=N\O)C(C)(C)[C@@H]4CC[C@]23C)O1	Non-Toxic	Active	
CC(C)(O[Si](C)(C)C(C)(C)C)[C@H]1CC[C@@](C)([C@H]2CC[C@]3(C)[C@@H]2[C@H](O)C[C@@H]2[C@@]4(C)CC[C@H](O)C(C)(C)[C@@H]4CC[C@]23C)O1	Non-Toxic	inactive	
CC(C)(O)[C@H]1CC[C@@](C)([C@H]2CC[C@]3(C)[C@@H]2/C(=N/O)C[C@@H]2[C@@]4(C)CC[C@H](O)C(C)(C)[C@@H]4CC[C@]23C)O1	Non-Toxic	inactive	
CC(C)(O)[C@@H]1CC[C@@](C)([C@H]2CC[C@]3(C)[C@@H]2[C@H](O)C[C@@H]2[C@@]4(C)CC[C@H](N)C(C)(C)[C@@H]4CC[C@]23C)O1	Non-Toxic	Active	
CC(C)(O)[C@H]1CC[C@@](C)([C@H]2CC[C@]3(C)[C@@H]2[C@H](O)C[C@@H]2[C@@]4(C)CC[C@H](N)C(C)(C)[C@@H]4CC[C@]23C)O1	Non-Toxic	Active	

Source: ChEMBL document CHEMBL4602707, “Synthesis and Structure-Activity Relationship of Pyxinol Derivatives as Novel Anti-Inflammatory Agents” (ACS Med Chem Lett, 2020)
